IC50 and IC90 data for three molecules are collected here from ChEMBL document CHEMBL4229301, “Open-source discovery of chemical leads for next-generation chemoprotective antimalarials” (2018).

This test in a line: Luciferase/luciferin-expressing antifolate-resistant parasites were used to infect a culture of HepG2 cells that were pre-incubated with compounds. Infected hepatocytes emit light due to the luciferase reaction. Assay results are presented as the percent inhibition of light emission compared to control. […]. The format is functional. To be noted: Plasmodium berghei, sporozoite; for IC50: read-out: LUCIFERASE INFECTION ASSAY - IC50; for IC90: read-out: LUCIFERASE INFECTION ASSAY - IC90. In a few lines: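 HepG2-A16-CD81EGFP cells (3x10³/well) were seeded 20-26 h before infection, and compound was added 18 h before infection (0.5% DMSO final; library screened at 0.250-39 µM, average 10 µM). Each well received 1x10³ P. berghei GFP-Luc sporozoites from A. stephensi salivary glands, then plates were spun at 330xg for 3 min. After 48 h at 37°C, 5% CO₂, BrightGlo luminescence was read and normalized to 64 DMSO and 64 10 µM atovaquone wells.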

Where [1] appears, read: PBLUC_HILL_SLOPE 1.94, PBLUC_R_SQUARED 0.789.
Setting [2] is: PBLUC_HILL_SLOPE 1.68, PBLUC_R_SQUARED 0.822.
Where [3] appears, read: PBLUC_HILL_SLOPE 1.77, PBLUC_R_SQUARED 0.431.

Broadly, the IC50 is the concentration at which inhibition is half-maximal. Usually IC90 stands for the concentration at which the effect reaches the 90% level. With `N=c1c2ccccc2nnn1-c1cccc(C(F)(F)F)c1`, under setting [1], the IC50 came out at 796 nM and the IC90 amounted to 2470 nM.

With `c1ccc(CNc2nc(Nc3ccccc3)nc3ccccc23)cc1`, under setting [2], the IC50 came to 476 nM and the IC90 was 1760 nM.

Take `Cc1cc(Nc2ccc(Cl)cc2)n2nc(C(F)(F)F)nc2n1`: under setting [3], the IC50 came to 1540 nM and the IC90 worked out at 5320 nM.
